Assays:
[1] = system: serum urate (sUA); experiment: Serum urate; assay type: in vivo, human; conditions: for Proportion of subjects with sUA ⩽6.0 mg/dl at 4 h after treatment: pooled cohorts
[2] = system: urinary uric acid; experiment: Urinary uric acid excretion; assay type: in vivo, human; conditions: for FEUA (fractional excretion of uric acid) relative to baseline: data not shown; for Mean maximum ReUR (urinary uric acid excretion rate) relative to baseline: in vivo
Summary of the method: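 Oral dosing was once daily after breakfast over 7-day periods in hyperuricaemic Japanese men. Total-catch urine was collected on days −1, 7, 14, 21 and 28, with 240 ml water drunk on rising, within 2 h before dosing. The urinary uric acid excretion rate (mg/h) and fractional excretion (%) were calculated per 24-h collection and compared with baseline.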

[3] = Plasma and urine pharmacokinetics of verinurad; assay type: in vivo; conditions: human, oral
Summary of the method: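 Japanese men with gout or asymptomatic hyperuricaemia (sUA ≥8 mg/dl) took oral drug once daily after breakfast, alone or with febuxostat 10, 20 or 40 mg, over 7-day periods. Serial plasma and total-catch urine were taken on days −1, 7, 14, 21 and 28. Plasma was protein-precipitated and urine water-diluted, both assayed by HPLC-MS/MS.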

[4] = Safety: adverse events, serum creatinine, laboratory evaluations; assay type: in vivo, human
Summary of the method: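 Males aged 21–65 were dosed orally once daily after breakfast for 7-day periods and followed to day 42. Monitoring covered adverse events (MedDRA v18.0), clinical laboratory tests including serum creatinine, vital signs, ECGs and physical examinations. An independent committee was to adjudicate serious renal events. Clinically relevant laboratory abnormalities were graded by Rheumatology Common Toxicity Criteria v2.0. Results are descriptive, in everyone given at least one dose.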

Row | half-life ([3]; plasma, mean t½, varying verinurad doses alone or in combination with febuxostat) | CL renal ([3]; urine and plasma) | Compound | Subjects achieving sUA ⩽6.0 mg/dl 4 h after treatment ([1]; benzbromarone 50 mg alone) | sUA-lowering effect ([1]; benzbromarone 50 mg, Cohort 6) | FEUA (fractional excretion of uric acid) relative to baseline [2] | Mean maximum ReUR (urinary uric acid excretion rate) relative to baseline [2] | Proportion of subjects with sUA ⩽6.0 mg/dl at 4 h after treatment ([1]; febuxostat 10 mg alone) | Proportion of subjects with sUA ⩽6.0 mg/dl at 4 h after treatment ([1]; febuxostat 40 mg alone) | Subjects achieving sUA ⩽6.0 mg/dl 4 h after treatment ([1]; verinurad 10 or 15 mg alone) | Subjects with sCr elevation ⩾1.5 × baseline ([4]; verinurad 2.5 mg or verinurad 15 mg alone (cohort 5)) | Tolerability ([4]; verinurad 2.5 mg to 15 mg, no withdrawals due to adverse events)
1 |  |  | CCc1oc2ccccc2c1C(=O)c1cc(Br)c(O)c(Br)c1 [benzbromarone] | All subjects | generally similar in sUA-lowering effect to verinurad 5 mg combined with febuxostat 20 mg |  |  |  |  |  |  | 
2 |  |  | Cc1nc(-c2ccc(OCC(C)C)c(C#N)c2)sc1C(=O)O [febuxostat, reference compound] |  |  | reduced | reduced | 20.8% | 83.3% |  |  | 
3 | 13 to 24 h | 12.4 to 15.1 mL/min | CC(C)(Sc1ccncc1-c1ccc(C#N)c2ccccc12)C(=O)O [verinurad] |  |  | increased in a dose-dependent manner | increased |  |  | All subjects | Two subjects | well tolerated

— article PMC6105922 (Rheumatology (Oxford, England), 2018)
